Assay outcomes: PubChem, several laboratories
MIN6 prolif: induces beta-cell replication in MIN6 cells; MIN6 cells proliferation, ATPlite luminescence, 48 h; cells starved in 0.2% serum; 100% = growth in 10% serum; proliferation, % at 10 µM; 0.29% of 330,000 active;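 active means compounds whose signal lies at least 3.5 SD above the mean of all wells on their plate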
Myeloid diff 2: promotes myeloid progenitor differentiation; ER-HoxA9 myeloid progenitors, lysozyme-GFP differentiation, flow cytometry; calls only at 10 µM; 1% of 360,000 active; AID 624256;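 active means normalized GFP-positive differentiation at or above the plate's own cutoff, the solvent-only control mean plus 3 SD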;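 further: cells exposed to compound for four days before flow analysis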
SENP1 FRET inh: blocks the human SENP1 SUMO protease catalytic domain. Q9P0U3. recombinant SENP1 catalytic domain, CyPet-SUMO1-YPet FRET cleavage. inhibition, % at 10 µM. 0.21% of 360,000 active;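 active means inhibition at least 30% at 10 µM, raw YFP signal under a set limit, fluorescence ratio 0.5 to 1.5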
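Assay system – human recombinant His6-tagged SENP1 catalytic domain enzyme · Input – SENP1 enzyme, 20 pM final · Buffer or medium – Tris pH 8 buffer plus EDTA, NaCl, BME, BSA, NP40, catalase · Schedule – 50 min reaction at room temperature · Technique – FRET read of cyan and yellow fluorescence · Control set – no-enzyme wells low, DMSO-plus-enzyme wells high control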
MT1-MMP act inh: blocks activation of human MT1-MMP; P50281; HT1080 RFP-PRO-GFP cells, GFP/RFP ratio fluorescence, overnight; percent of plate control window, DMSO zero; GFP/RFP ratio change, % at 20 µM; 0.061% of 360,000 active; AID 651647;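 active means GFP/RFP ratio change of at least 30% with cell ATP level not reduced by more than half and red fluorescence within 50% of control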
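Test system: HT1080 cells expressing an RFP-PRO-GFP fluorescent reporter construct / Compound dosing: single-point 20 µM compound, 1% DMSO / Schedule: cells overnight before dosing, compound overnight, 37 °C, 5% CO2 / Evaluation: GFP/RFP fluorescence ratio / Control set: DMSO and RFP-L50D-GFP cell wells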
DAGLB inhibitor: diacylglycerol lipase beta (human) inhibition; Q8NCG7; HEK293T DAGLB membrane lysate, EnzChek fluorogenic substrate; inhibition, % at 5.17 µM; 0.059% of 340,000 active; in the data active means inhibition above about 34%
CendR NRP1 mod: alters CendR peptide binding to human NRP-1 | inhibition, % at 25 µM | 0.85% of 360,000 active | AID 602438 | FAM-RPARPAR peptide binding to NRP-1, fluorescence polarization;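 active means inhibition or corrected inhibition above about 18%, plus a signal ratio from 0.5 to 1.5, limit read from the data, passing the limit was not always enough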
Each line names hits and unclear results; the compound was inactive in the other large screens. In the library only some 2.4% were active in any assay of this set; here they are far more common.

COc1ccc(CNC(=O)CN(Cc2ccccc2)S(=O)(=O)c2ccc(Cl)cc2)cc1	none
O=C(Cn1c(=O)c2c(ncn2Cc2ccccc2)n(Cc2ccccc2)c1=O)N1CCc2ccccc21	none
Cn1cccc1Cc1nnc(SCC(=O)Nc2cccc(F)c2)n1CCc1ccccc1	none
O=C(N/N=C/c1cccnc1)c1sc2ccccc2c1Cl	none
CCCN(CC(=O)Nc1ccccc1OC)C(=O)c1ccncc1	none
CC(C)Cn1cnc2c1c(=O)n(CC(=O)NC(=O)NC(C)(C)C)c(=O)n2Cc1ccccc1	CendR NRP1 mod 18
Cc1cc(C)c(C)c(S(=O)(=O)Nc2ccccc2C(=O)NCCCn2ccnc2)c1C	none (no result: MIN6 prolif)
CN1CCN(CC(=O)Nc2nnc(-c3cccs3)s2)CC1	none
Cc1cc(C)c(C#N)c(N2CCN(CCOc3ccc(Cl)cc3)CC2)n1	CendR NRP1 mod 27.1 (no result: Myeloid diff 2)
CC/C(O)=C1\C(=O)CC(c2ccccc2)CC1=NCCc1c(C)[nH]c2ccc(C)cc12 (stereo unspecified)	Myeloid diff 2 active
Cn1c(=O)c2[nH]c(CCNC(=O)c3ccccc3)nc2n(C)c1=O	CendR NRP1 mod 18.4 (no result: MIN6 prolif)
COc1cccc(C(CC(=O)NCc2ccco2)NS(=O)(=O)c2ccc(C)cc2)c1OC (stereo unspecified)	none
COCCN1C[C@@H](CO)O[C@@H](n2cnc3c(N(C)C(C)C)ncnc32)C1	CendR NRP1 mod 24 (no result: MIN6 prolif, DAGLB inhibitor)
COc1ccc2cc(C(=O)NCc3ccccc3)c(=Nc3ccc(C(=O)O)cc3)oc2c1	CendR NRP1 mod 46
O=C(Nc1ccccc1Cl)c1cc(C2CCCCN2C(=O)CCc2ccccc2)on1 (stereo unspecified)	none (no result: MIN6 prolif, DAGLB inhibitor)
CC(C)[C@H](NC(=O)c1ccccc1Cl)C(=O)Nc1nc(-c2ccccn2)cs1	none
O=C(O)Cn1ncn(-c2ccc(OC(F)(F)F)cc2)c1=O	CendR NRP1 mod 26.5
CCOC1=C2CN(S(=O)(=O)c3ccc(C)cc3)C(c3cccc(Cl)c3)CC2N(S(=O)(=O)c2ccc(Cl)cc2)C(c2ccccc2)C1 (stereo unspecified)	none (no result: MIN6 prolif, DAGLB inhibitor)
Cc1ccc(O)c(NC(=O)c2cccc(S(=O)(=O)N3CCCCC3)c2)c1	Myeloid diff 2 active
O=C(CCl)Nc1ccc(N2CCCCCC2)cc1	Myeloid diff 2 inconclusive, CendR NRP1 mod 42.6
C=CCNC(=O)C1CC(=O)N(c2ccc(OCC(=O)NCc3ccccc3)cc2)C1 (stereo unspecified)	CendR NRP1 mod 26
O=C1/C(=C\c2ccc(Br)o2)SC(=Nc2ccccc2)N1c1ccccc1	Myeloid diff 2 active
O=C(O)c1ccc2c(c1)C(=O)/C(=C\c1ccco1)C2=O	SENP1 FRET inh 31
COc1ccc(NC(=S)NC2CC3CCC(C2)N3Cc2ccco2)cc1 (stereo unspecified)	CendR NRP1 mod 20.8
CC1(c2nnc(-c3ccc(F)cc3)o2)CC(c2ccncc2)=NO1 (stereo unspecified)	none (no result: Myeloid diff 2, SENP1 FRET inh, MT1-MMP act inh, DAGLB inhibitor, CendR NRP1 mod)
CCOC(=O)N1CCN(c2cc(NCCC(=O)O)c3c4c(onc24)-c2ccccc2C3=O)CC1	none
O=C(CCCN1C(=O)/C(=C\c2cccs2)SC1=S)NNC(=O)c1cccnc1	none
Cc1ccc(OC(=O)c2sc3ncn(C)c(=O)c3c2C)cc1	none
CN1CCN(S(=O)(=O)c2cccc(C(=O)Nc3cc(C(F)(F)F)ccc3N3CCCCC3)c2)CC1	Myeloid diff 2 active
Cn1nnnc1SCC(=O)Nc1ccccc1C(N)=O	none
O=C(N/N=C/c1cccc(O)c1)N/N=C/c1cccc(O)c1	Myeloid diff 2 active (no result: MT1-MMP act inh)
O=C1C=CC(=O)c2c(O)c(CO)c(CO)c(O)c21	CendR NRP1 mod 59 (no result: MIN6 prolif, Myeloid diff 2)
CCN(CC)CCNC(=O)C12CC3CC(C)(CC(C)(C3)C1)C2	none
O=C(Nc1cccc([N+](=O)[O-])c1)Nc1ccc2c(c1)OCCO2	none
